Measurements published in ChEMBL document CHEMBL4390640, “Design of N-Benzoxaborole Benzofuran GSK8175-Optimization of Human Pharmacokinetics Inspired by Metabolites of a Failed Clinical HCV Inhibitor” (J Med Chem, 2019).

Assays:
[1] = Half life in human hepatocytes at 0.5 uM by LC-MS/MS analysis; assay type: ADME, cell-based, Hepatocyte
Summary of the method: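 Cryopreserved human hepatocytes were incubated with compound for up to 2 h, and metabolic turnover was followed to estimate half-life.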

[2] = Half life in rat hepatocytes at 0.5 uM by LC-MS/MS analysis; assay type: ADME, cell-based, Hepatocyte
[3] = Oral bioavailability in rat at 5 mg/kg by LC-MS/MS analysis; assay type: ADME, organism-based; details: in vivo
[4] = AUC in rat at 5 mg/kg, po by LC-MS/MS analysis; assay type: ADME, organism-based; details: in vivo
[5] = Half life in rat at 1 mg/kg, iv by LC-MS/MS analysis; assay type: ADME, organism-based; details: in vivo
[6] = Clearance in rat at 1 mg/kg, iv by LC-MS/MS analysis; assay type: ADME, organism-based; details: in vivo
[7] = Volume of distribution at steady state in rat at 1 mg/kg, iv by LC-MS/MS analysis; assay type: ADME, organism-based; details: in vivo, read-out: Vdss
Cytochrome P450 3A4 [8] = molecular target: T1, Cytochrome P450 3A4 (Homo sapiens, UniProt P08684); assay: Inhibition of CYP3A4 in human liver microsomes using nifedipine as substrate preincubated for 7 mins followed by NADPH addition and measured by LC-MS/MS analysis; assay type: ADME
T1 sequence (P08684 whole entry): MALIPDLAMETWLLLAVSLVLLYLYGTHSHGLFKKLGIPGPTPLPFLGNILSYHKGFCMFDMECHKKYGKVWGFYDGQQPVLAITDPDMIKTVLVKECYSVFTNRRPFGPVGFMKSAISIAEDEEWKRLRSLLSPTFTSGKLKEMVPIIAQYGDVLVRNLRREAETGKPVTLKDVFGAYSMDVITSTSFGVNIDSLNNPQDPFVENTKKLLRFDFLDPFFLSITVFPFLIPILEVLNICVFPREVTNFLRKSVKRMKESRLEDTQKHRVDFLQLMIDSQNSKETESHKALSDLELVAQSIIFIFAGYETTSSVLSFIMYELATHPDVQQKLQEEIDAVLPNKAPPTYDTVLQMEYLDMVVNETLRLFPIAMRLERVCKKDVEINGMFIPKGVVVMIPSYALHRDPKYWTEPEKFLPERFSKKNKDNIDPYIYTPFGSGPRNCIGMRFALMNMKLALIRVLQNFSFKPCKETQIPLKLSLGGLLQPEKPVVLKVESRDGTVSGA

Cytochrome P450 2C9 = Cytochrome P450 2C9 (Homo sapiens, UniProt P11712); assay: Inhibition of CYP2C9 in human liver microsomes using diclofenac as substrate preincubated for 10 mins followed by NADPH addition and measured by LC-MS/MS analysis; assay type: ADME
Cytochrome P450 2C9, sequence (P11712 whole entry): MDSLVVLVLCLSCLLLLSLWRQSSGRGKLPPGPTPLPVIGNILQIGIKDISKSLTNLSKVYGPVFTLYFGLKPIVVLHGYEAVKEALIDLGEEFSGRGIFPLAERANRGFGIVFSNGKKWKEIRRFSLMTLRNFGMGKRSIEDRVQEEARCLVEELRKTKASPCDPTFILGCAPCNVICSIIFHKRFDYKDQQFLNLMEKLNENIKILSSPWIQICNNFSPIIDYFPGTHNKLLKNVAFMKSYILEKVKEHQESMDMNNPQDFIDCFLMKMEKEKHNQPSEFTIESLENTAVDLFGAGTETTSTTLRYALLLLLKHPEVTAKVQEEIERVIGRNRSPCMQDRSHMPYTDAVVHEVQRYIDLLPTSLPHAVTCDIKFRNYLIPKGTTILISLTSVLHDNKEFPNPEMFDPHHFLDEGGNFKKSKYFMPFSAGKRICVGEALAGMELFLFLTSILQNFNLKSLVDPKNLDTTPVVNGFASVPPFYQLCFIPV

[9] = Blood clearance in Beagle dog at 1 mg/kg, iv by LC-MS/MS analysis; assay type: ADME, organism-based, Canis lupus familiaris; details: whole blood
Summary of the method: (§1)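 Rat and dog received a single i.v. dose of 1 mg/kg in DMSO/20% hydroxypropyl-β-cyclodextrin (10/90), pH adjusted. Clearance was taken from blood or plasma concentration–time profiles.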

[10] = Blood clearance in rat at 1 mg/kg, iv by LC-MS/MS analysis relative to hepatic blood flow; assay type: ADME, organism-based; details: in vivo
Summary of the method: (§2)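 Clearance expressed as a percentage of liver blood flow: compound blood or plasma clearance after i.v. dosing divided by the hepatic blood flow of that species.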

Cytochrome P450 3A4 [11] = molecular target: T1, Cytochrome P450 3A4; assay: Inhibition of CYP3A4 in human liver microsomes using atorvastatin as substrate preincubated for 7 mins followed by NADPH addition and measured by LC-MS/MS analysis; assay type: ADME
Cytochrome P450 2C19 = Cytochrome P450 2C19 (Homo sapiens, UniProt P33261); assay: Inhibition of CYP2C19 in human liver microsomes using mephenytoin as substrate preincubated for 10 mins followed by NADPH addition and measured by LC-MS/MS analysis; assay type: ADME
Cytochrome P450 2C19, sequence (P33261 whole entry): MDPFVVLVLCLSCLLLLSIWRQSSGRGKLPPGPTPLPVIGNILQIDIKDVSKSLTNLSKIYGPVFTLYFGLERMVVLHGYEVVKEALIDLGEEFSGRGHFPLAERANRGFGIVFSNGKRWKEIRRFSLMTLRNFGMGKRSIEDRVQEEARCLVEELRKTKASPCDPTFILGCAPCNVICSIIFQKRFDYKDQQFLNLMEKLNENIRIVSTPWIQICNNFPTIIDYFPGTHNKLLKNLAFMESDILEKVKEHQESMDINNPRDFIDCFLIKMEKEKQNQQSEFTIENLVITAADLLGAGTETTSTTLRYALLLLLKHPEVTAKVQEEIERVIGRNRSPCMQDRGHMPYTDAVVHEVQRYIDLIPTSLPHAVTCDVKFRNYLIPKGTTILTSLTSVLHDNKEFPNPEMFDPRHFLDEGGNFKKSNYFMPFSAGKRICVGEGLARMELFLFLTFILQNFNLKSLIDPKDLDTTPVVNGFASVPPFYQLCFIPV

[12] = Half life in human assessed as 5-cyclopropyl-2-(4-fluorophenyl)-N-methyl-6-(methylsulfonamido)benzofuran-3-carboxamide level; assay type: ADME
Cytochrome P450 3A4 [13] = molecular target: T1, Cytochrome P450 3A4; assay: Inhibition of CYP3A4 in human liver microsomes using midazolam as substrate preincubated for 7 mins followed by NADPH addition and measured by LC-MS/MS analysis; assay type: ADME
[14] = Plasma clearance in cynomolgus monkey at 1 mg/kg, iv by LC-MS/MS analysis; assay type: ADME, organism-based, Macaca fascicularis
[15] = Blood clearance in Beagle dog at 1 mg/kg, iv by LC-MS/MS analysis relative to hepatic blood flow; assay type: ADME, organism-based, Canis lupus familiaris; details: in vivo; summary of the method: as §2
Hepatitis C virus = assay: Antiviral activity against HCV genotype1 infected in human assessed as reduction in plasma viral RNA level at 420 mg, po administered as single dose; assay type: functional, Hepacivirus hominis, genotype 1
[16] = Blood clearance in rat at 1 mg/kg, iv by LC-MS/MS analysis; assay type: ADME, organism-based; details: whole blood; summary of the method: as §1
[17] = Plasma clearance in CD1 mouse at 1 mg/kg, iv by LC-MS/MS analysis relative to hepatic blood flow; assay type: ADME, organism-based; details: in vivo; summary of the method: as §2
[18] = Plasma clearance in cynomolgus monkey at 1 mg/kg, iv by LC-MS/MS analysis relative to hepatic blood flow; assay type: ADME, organism-based, Macaca fascicularis; details: in vivo; summary of the method: as §2
[19] = Blood clearance in CD1 mouse at 1 mg/kg, iv by LC-MS/MS analysis relative to hepatic blood flow; assay type: ADME, organism-based; details: in vivo; summary of the method: as §2
[20] = Blood clearance in cynomolgus monkey at 1 mg/kg, iv by LC-MS/MS analysis relative to hepatic blood flow; assay type: ADME, organism-based, Macaca fascicularis; details: in vivo; summary of the method: as §2
Cytochrome P450 2D6 = Cytochrome P450 2D6 (Homo sapiens, UniProt P10635); assay: Inhibition of CYP2D6 in human liver microsomes at 0.033 to 33 uM using bufuralol as substrate preincubated for 10 mins followed by NADPH addition and measured by LC-MS/MS analysis; assay type: ADME
Cytochrome P450 2D6, sequence (P10635 whole entry): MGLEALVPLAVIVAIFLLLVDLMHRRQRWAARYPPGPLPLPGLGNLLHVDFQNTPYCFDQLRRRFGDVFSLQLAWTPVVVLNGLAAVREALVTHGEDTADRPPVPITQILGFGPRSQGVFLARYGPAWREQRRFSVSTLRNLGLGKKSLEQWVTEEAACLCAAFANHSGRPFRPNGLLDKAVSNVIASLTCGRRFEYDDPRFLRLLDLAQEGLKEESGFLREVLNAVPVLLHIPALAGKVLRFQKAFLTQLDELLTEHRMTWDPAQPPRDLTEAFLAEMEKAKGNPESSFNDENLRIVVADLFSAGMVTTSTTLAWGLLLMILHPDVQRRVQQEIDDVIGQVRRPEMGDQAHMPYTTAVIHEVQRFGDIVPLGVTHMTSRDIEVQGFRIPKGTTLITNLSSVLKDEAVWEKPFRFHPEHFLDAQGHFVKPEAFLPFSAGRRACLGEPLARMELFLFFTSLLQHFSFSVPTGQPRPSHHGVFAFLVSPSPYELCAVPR

[21] = Blood clearance in CD1 mouse at 1 mg/kg, iv by LC-MS/MS analysis; assay type: ADME, organism-based; details: whole blood
Cytochrome P450 1A2 = molecular target: T2, Cytochrome P450 1A2 (Homo sapiens, UniProt P05177); assay: Inhibition of CYP1A2 in human liver microsomes at 0.033 to 33 uM using phenacetin as substrate preincubated for 10 mins followed by NADPH addition and measured by LC-MS/MS analysis; assay type: ADME
T2 sequence (P05177 whole entry): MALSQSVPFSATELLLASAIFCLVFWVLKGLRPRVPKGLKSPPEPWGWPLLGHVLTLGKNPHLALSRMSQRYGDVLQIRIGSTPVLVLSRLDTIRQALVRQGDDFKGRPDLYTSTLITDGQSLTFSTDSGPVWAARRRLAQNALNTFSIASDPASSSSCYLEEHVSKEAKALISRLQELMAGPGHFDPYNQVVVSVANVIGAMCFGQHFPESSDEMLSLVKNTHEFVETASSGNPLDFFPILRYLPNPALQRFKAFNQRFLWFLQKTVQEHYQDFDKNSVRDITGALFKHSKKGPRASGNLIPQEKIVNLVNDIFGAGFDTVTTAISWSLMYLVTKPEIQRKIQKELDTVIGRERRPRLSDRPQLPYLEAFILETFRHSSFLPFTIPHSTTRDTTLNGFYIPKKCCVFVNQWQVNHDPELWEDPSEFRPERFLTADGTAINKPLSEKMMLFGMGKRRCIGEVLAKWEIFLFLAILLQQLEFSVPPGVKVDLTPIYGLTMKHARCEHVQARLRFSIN

[22] = molecular target: Voltage-gated inwardly rectifying potassium channel KCNH2 (Homo sapiens, UniProt Q12809); assay: Inhibition of human ERG by patch clamp electrophysiology method
Voltage-gated inwardly rectifying potassium channel KCNH2, sequence (Q12809 whole entry): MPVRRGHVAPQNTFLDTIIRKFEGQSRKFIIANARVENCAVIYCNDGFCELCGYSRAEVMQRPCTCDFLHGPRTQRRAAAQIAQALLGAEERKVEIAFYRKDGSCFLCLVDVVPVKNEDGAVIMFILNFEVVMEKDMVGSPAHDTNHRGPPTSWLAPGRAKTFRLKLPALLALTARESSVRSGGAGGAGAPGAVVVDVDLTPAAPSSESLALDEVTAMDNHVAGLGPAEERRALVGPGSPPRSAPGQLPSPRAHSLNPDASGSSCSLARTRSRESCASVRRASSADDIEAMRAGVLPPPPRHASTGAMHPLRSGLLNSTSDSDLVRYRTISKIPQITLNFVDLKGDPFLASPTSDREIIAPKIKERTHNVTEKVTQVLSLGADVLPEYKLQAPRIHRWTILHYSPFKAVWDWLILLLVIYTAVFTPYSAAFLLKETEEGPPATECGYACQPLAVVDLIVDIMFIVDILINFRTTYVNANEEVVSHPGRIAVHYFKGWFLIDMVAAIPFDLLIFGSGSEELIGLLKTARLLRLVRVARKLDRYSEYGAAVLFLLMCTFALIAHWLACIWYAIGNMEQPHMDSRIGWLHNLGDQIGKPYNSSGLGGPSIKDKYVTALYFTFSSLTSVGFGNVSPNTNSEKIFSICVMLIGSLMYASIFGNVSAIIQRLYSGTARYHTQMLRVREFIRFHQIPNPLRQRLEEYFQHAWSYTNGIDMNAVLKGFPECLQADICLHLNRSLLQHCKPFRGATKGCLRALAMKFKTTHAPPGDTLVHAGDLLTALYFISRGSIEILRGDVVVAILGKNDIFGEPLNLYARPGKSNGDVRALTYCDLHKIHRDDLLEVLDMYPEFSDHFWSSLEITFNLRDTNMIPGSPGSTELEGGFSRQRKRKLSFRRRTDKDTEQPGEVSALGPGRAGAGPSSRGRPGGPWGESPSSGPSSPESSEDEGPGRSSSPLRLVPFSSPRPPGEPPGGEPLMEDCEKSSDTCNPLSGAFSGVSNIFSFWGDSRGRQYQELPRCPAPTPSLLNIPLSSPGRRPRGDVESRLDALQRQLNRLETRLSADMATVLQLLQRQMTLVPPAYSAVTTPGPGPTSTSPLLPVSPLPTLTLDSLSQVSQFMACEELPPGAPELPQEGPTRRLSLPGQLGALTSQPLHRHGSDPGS
Summary of the method: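 hERG activity was measured by patch-clamp electrophysiology as the reduction in channel current caused by the compound, giving an IC50.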

**Q.** For `CNC(=O)c1c(-c2ccc(F)cc2)oc2cc(N(C3CCc4c(B(O)O)cccc43)S(C)(=O)=O)c(C3CC3)cc12` (stereo not given), which t1/2 ([1]; 0.5 µM) is on record?
**A.** < 0.25 h

**Q.** And the half-life at 0.5 µM [2]?
**A.** 0.75 h

**Q.** And the bioavailability [3]?
**A.** 4%

**Q.** And the AUC [4]?
**A.** 40 ng·h/mL

**Q.** What about the half-life [5] of the same compound?
**A.** 1.1 h

**Q.** And the clearance [6]?
**A.** 69 mL/min/kg

**Q.** And the Vd [7]?
**A.** 3.5 L/kg

**Q.** What does the source list for `CNC(=O)c1c(-c2ccc(F)cc2)oc2cc(N(Cc3ccc(B(O)O)c(F)c3)S(C)(=O)=O)c(C3CC3)cc12`?
**A.** IC50 (Cytochrome P450 3A4 [8]): 28 µM; IC50 (Cytochrome P450 2C9): 4.9 µM; clearance [9]: 11 mL/min/kg; CL [10]: 37%; half-life at 0.5 µM [1]: 1 h; IC50 (Cytochrome P450 3A4 [11]): 7.1 µM; IC50 (Cytochrome P450 2C19): 18 µM; t1/2 [12]: 45 h; IC50 (Cytochrome P450 3A4 [13]): > 33 µM; clearance [14]: 48 mL/min/kg; bioavailability [3]: 23%; CL [15]: 19%; Activity (Hepatitis C virus): 1.33 log10IU/ml; clearance [16]: 29 mL/min/kg; AUC [4]: 700 ng·h/mL; half-life [5]: 1 h; clearance [6]: 29 mL/min/kg; Vd [7]: 1.4 L/kg; CL [17]: 1.1%; CL [18]: 100%

**Q.** Which clearance [6] does the source give for `CNC(=O)c1c(-c2ccc(F)cc2)oc2cc(N(Cc3ccc(B(O)O)cc3C(F)(F)F)S(C)(=O)=O)c(C3CC3)cc12` here?
**A.** 3.5 mL/min/kg

**Q.** For `CNC(=O)c1c(-c2ccc(F)cc2)oc2cc(N(c3cc(Cl)c4c(c3)COB4O)S(C)(=O)=O)c(C3CC3)cc12`, which CL [19] is on record?
**A.** 0.6%

**Q.** And the CL [20]?
**A.** 13%

**Q.** What about the IC50 (Cytochrome P450 3A4 [8]) of the same compound?
**A.** > 33 µM

**Q.** What about the IC50 (Cytochrome P450 2C9) of the same compound?
**A.** 22 µM

**Q.** And the “inhibition (INH)” value (Cytochrome P450 2D6)?
**A.** Active

**Q.** What about the CL [10] of the same compound?
**A.** 8.9%

**Q.** And the IC50 (Cytochrome P450 3A4 [11])?
**A.** > 33 µM

**Q.** What about the clearance [21] of the same compound?
**A.** 0.7 mL/min/kg

**Q.** And the IC50 (Cytochrome P450 2C19)?
**A.** > 33 µM

**Q.** What about the IC50 (Cytochrome P450 3A4 [13]) of the same compound?
**A.** > 33 µM

**Q.** What about the CL [15] of the same compound?
**A.** 2.1%

**Q.** And the “inhibition (INH)” value (Cytochrome P450 1A2)?
**A.** Active

**Q.** What about the AUC [4] of the same compound?
**A.** 5400 ng·h/mL

**Q.** What about the half-life [5] of the same compound?
**A.** 2.8 h

**Q.** What about the IC50 [22] of the same compound?
**A.** 16 µM

**Q.** And the Vd [7]?
**A.** 0.9 L/kg

**Q.** With `CNC(=O)c1c(-c2ccc(F)cc2)oc2cc(-n3nccc3-c3ccc(B(O)O)c(F)c3)c(C3CC3)cc12` as the compound, how does the IC50 (Cytochrome P450 3A4 [8]) read?
**A.** > 33 µM

**Q.** And the IC50 (Cytochrome P450 2C9)?
**A.** 1.5 µM

**Q.** And the IC50 (Cytochrome P450 3A4 [11])?
**A.** 2 µM

**Q.** And the IC50 (Cytochrome P450 2C19)?
**A.** 23 µM

**Q.** What about the IC50 (Cytochrome P450 3A4 [13]) of the same compound?
**A.** > 33 µM

**Q.** And the bioavailability [3]?
**A.** 64%

**Q.** What about the AUC [4] of the same compound?
**A.** 10000 ng·h/mL

**Q.** What about the half-life [5] of the same compound?
**A.** 3.4 h

**Q.** And the clearance [6]?
**A.** 5.4 mL/min/kg

**Q.** And the Vd [7]?
**A.** 1.3 L/kg

**Q.** Which results are given for `CNC(=O)c1c(-c2ccc(F)cc2)oc2cc(N3C(=O)OC[C@@H]3c3ccc(B(O)O)c(F)c3)c(C3CC3)cc12`?
**A.** bioavailability [3]: 8%; AUC [4]: 280 ng·h/mL; half-life [5]: 1.2 h; clearance [6]: 22 mL/min/kg; Vd [7]: 1.3 L/kg

**Q.** For `CNC(=O)c1c(-c2ccc(F)cc2)oc2cc(-n3ncnc3-c3ccc(B(O)O)c(F)c3)c(C3CC3)cc12`, which IC50 (Cytochrome P450 3A4 [8]) is on record?
**A.** > 33 µM

**Q.** And the IC50 (Cytochrome P450 2C9)?
**A.** 2.7 µM

**Q.** What about the IC50 (Cytochrome P450 3A4 [11]) of the same compound?
**A.** 8.9 µM

**Q.** And the IC50 (Cytochrome P450 2C19)?
**A.** 1.2 µM

**Q.** And the IC50 (Cytochrome P450 3A4 [13])?
**A.** > 33 µM

**Q.** And the bioavailability [3]?
**A.** 40%

**Q.** And the AUC [4]?
**A.** 7600 ng·h/mL

**Q.** What about the half-life [5] of the same compound?
**A.** 2.6 h

**Q.** What about the clearance [6] of the same compound?
**A.** 4.5 mL/min/kg

**Q.** What about the Vd [7] of the same compound?
**A.** 0.9 L/kg

**Q.** For `CNC(=O)c1c(-c2ccc(F)cc2)oc2cc(N(c3ccc(B(O)O)c(Cl)c3)S(C)(=O)=O)c(C3CC3)cc12`, which IC50 (Cytochrome P450 3A4 [8]) is on record?
**A.** 8.1 µM

**Q.** And the IC50 (Cytochrome P450 2C9)?
**A.** 2.6 µM

**Q.** What about the IC50 (Cytochrome P450 3A4 [11]) of the same compound?
**A.** 4.2 µM

**Q.** What about the IC50 (Cytochrome P450 2C19) of the same compound?
**A.** 7.4 µM

**Q.** What about the IC50 (Cytochrome P450 3A4 [13]) of the same compound?
**A.** > 33 µM

**Q.** And the bioavailability [3]?
**A.** 27%

**Q.** What about the AUC [4] of the same compound?
**A.** 4800 ng·h/mL

**Q.** And the half-life [5]?
**A.** 3.7 h

**Q.** And the IC50 [22]?
**A.** 1.6 µM

**Q.** What about the clearance [6] of the same compound?
**A.** 5.1 mL/min/kg

**Q.** What about the Vd [7] of the same compound?
**A.** 1.1 L/kg
